# LYPLA1 counter – counter-screen for PME1 inhibitors: inhibitors of human LYPLA1; O75608; recombinant LYPLA1, FP-Rh probe fluorescence polarization; inhibition, % at 5.9 µM; 320,000 compounds, 0.16% hits;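 active means inhibition above the mean of all tested compounds plus 3 SD, set per campaign, cut at about 14% in these data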;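 further: inhibitors block serine hydrolase probe labeling of LYPLA1 so polarization falls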
# PREPL inh – inhibits the human prolyl oligopeptidase-like enzyme; Q4J6C6; 320,000 compounds, 0.68% hits; inhibition, % at 5.96 µM; recombinant PREPL, fluorescence polarization activity-based probe; in the data active means inhibition above about 43%
# proCasp3 act – procaspase-3 (human) activation. P42574. recombinant procaspase-3 D3A, Ac-DEVD-pNA absorbance 405 nm. activation, % at 8.5 µM. 330,000 compounds, 0.11% hits. AID 463141;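 active means activation above the mean of all tested compounds plus 3 SD, cut at about 21% in these data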
# Target sequence (P42574 whole entry D9A/D28A/D175A): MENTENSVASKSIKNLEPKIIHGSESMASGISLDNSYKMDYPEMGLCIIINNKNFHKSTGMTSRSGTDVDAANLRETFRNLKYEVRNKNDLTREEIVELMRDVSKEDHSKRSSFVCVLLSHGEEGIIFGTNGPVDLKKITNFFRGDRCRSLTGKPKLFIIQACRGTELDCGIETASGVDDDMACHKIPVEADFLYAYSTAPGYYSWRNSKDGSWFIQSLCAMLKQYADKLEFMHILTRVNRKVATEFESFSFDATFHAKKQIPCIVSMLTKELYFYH
#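 Compound: 8.5 µM single point, 0.8% DMSO / Material: Autoprocessing-dead procaspase-3 D3A mutant enzyme / Timing: 1 h preincubation plus 2 h reaction at 25 °C / Medium: Zinc-free HEPES/NaCl buffer with 0.01% Triton X-100 at pH 7.4 / Technique: 405 nm absorbance of p-nitroaniline, reads at 0 and 120 min / Repeats: one well per compound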
# proCasp7 act – activates human procaspase-7, counter-screen for procaspase-3 activators; recombinant procaspase-7, Ac-DEVD-pNA absorbance 405 nm; D23A/D198A/D206A triple mutant, cannot self-cleave; scale: DMSO 0, 5 µM enzyme 100; activation, % at 8.5 µM; AID 463210; 330,000 compounds, 0.093% hits;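 active means percent activation above the screen-wide mean plus 3 SD, cut at about 25% in these data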
# Target sequence (P55210 whole entry D23A/D198A/D206A): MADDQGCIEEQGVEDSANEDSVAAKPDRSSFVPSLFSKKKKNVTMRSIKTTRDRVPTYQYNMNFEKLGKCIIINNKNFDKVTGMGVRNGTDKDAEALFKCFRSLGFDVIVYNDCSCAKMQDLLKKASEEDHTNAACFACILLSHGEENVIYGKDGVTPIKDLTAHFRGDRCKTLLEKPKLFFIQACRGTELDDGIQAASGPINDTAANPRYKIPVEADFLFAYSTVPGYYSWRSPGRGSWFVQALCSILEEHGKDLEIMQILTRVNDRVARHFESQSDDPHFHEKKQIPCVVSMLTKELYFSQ
#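 Replicates: singlicate. Assay system: Procaspase-7 triple mutant (PC-7 D3A). Signal: 405 nm absorbance of p-nitroaniline. Times: 1 h preincubation, 2 h reaction. Buffer or medium: Zinc-free HEPES pH 7.4 with 300 mM NaCl, 0.01% Triton X-100. Also added: DEVD-pNA substrate. Benchmarks: DMSO wells as 0%, DMSO with 5 µM added PC-7 as 100%.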
# LYPLA2 inh – blocks human lysophospholipase 2, a PME1 counter-screen; O95372; recombinant LYPLA2, FP-Rh probe fluorescence polarization; inhibition, % at 5.9 µM; 320,000 compounds, 0.38% hits; AID 2177;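 active means inhibition above the screen-wide mean plus 3 SD, limit set per campaign, cut at about 26% in these data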
# LYPLA2 conf – counter-screen for PME1 inhibitors: confirmation of human LYPLA2 inhibitors; shares compounds with LYPLA2 inh; inhibition, % at 5.9 µM; AID 2232; recombinant LYPLA2, FP-Rh probe fluorescence polarization; 1,100 compounds, 72% hits;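 active means mean inhibition across replicates above the hit cutoff set in the primary screen, cut at about 26% in these data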;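 further: blocked labeling of the enzyme by serine hydrolase FP-Rh probe lowers polarization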
# LYPLA2 ABPP – LYPLA2 (human) inhibition, late stage results. inhibition, % at 20 µM. rhLYPLA2 in mouse brain proteome, gel ABPP FP-Rh. AID 652029. shares compounds with LYPLA2 inh. 150 compounds, 30% hits;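 active means inhibition of LYPLA2 enzyme probe labeling above about 50%, limit read from the data; inactive means inhibition below that limit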;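 further: loss of FP-Rh probe labeling of the LYPLA2 gel band measured as band density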
# Numbers stand for hits; – = inactive; · = no result shown. Hits are enriched below; roughly 1% of the tested compounds scored in any of these assays.
SMILES,LYPLA1 counter,PREPL inh,proCasp3 act,proCasp7 act,LYPLA2 inh,LYPLA2 conf,others
COc1cc(/C=C(/C#N)c2ccccc2)ccc1Oc1ccc([N+](=O)[O-])cn1,–,–,–,–,31.2,30.8,
CCCCCCCCCCCCN1[C@@H](CC(=O)O)c2cc(C(F)(F)F)ccc2S1(=O)=O,–,–,–,–,61,60,LYPLA2 ABPP=–
CC(=O)c1ccc(CCCCCCCCCC(=O)O)s1,–,–,–,–,59,57,LYPLA2 ABPP=–
Cc1cc(C)c(OCC(=O)Nc2ccc(N3CCOCC3)cc2)c(Br)c1,–,–,–,–,27.8,–,
Cc1nc2ccccc2n(CC(=O)Nc2cc(Cl)cc(Cl)c2)c1=O,–,–,–,–,32,42,
CC(=O)c1ccc(N2CCN(C(=O)c3ccc(OCc4c(C)noc4C)cc3)CC2)cc1,–,–,–,–,37,28,
COc1ccccc1C(=O)COC(=O)c1ccc(-n2cnnn2)cc1,–,–,–,–,32,–,
O=C(CN1CCN(c2ccccn2)CC1)Nc1ccc(Cl)c(C(F)(F)F)c1,–,–,–,–,–,·,
CC[n+]1c(/C=C/N(C)c2ccccc2)oc2ccc(Cl)cc21,–,–,–,–,–,·,
CCC(=O)c1cccc2c1N=CC1=C(CC(C)(C)CC1=O)N2,–,–,–,–,–,·,
O=C(Nc1ccc(C(=O)N2CCN(c3ccc(F)cc3)CC2)cc1)C1=CSCCO1,–,–,–,–,–,·,
COc1cccc(N2CCN(C(=O)c3ccc(-c4ccccc4)cc3)CC2)c1,–,–,–,–,30,26,
Cc1ccc2nc(C)cc(N/N=C/c3ccccc3O)c2c1,–,–,–,–,–,·,
C/C(=N\Nc1ccc(S(=O)(=O)Nc2ccccc2)cc1[N+](=O)[O-])c1ccncc1,–,–,–,–,–,·,
CCN1CCN(c2ccc(S(=O)(=O)N3CCCCC3)cc2N)CC1,–,–,–,–,–,·,
C#CCOCCOCCOCCNc1nc(N2CCOCC2)nc(N2CCN(C(=O)CCCCCCCCCCNC(=O)[C@H]([C@@H](C)CC)n3cc(CCCCN=C(N)N)nn3)CC2)n1,–,–,–,–,–,·,
O=C(CNC(=O)c1ccc(S(=O)(=O)N2CCCC2)cc1)N/N=C/c1c(Cl)cccc1Cl,–,–,–,–,26.1,–,
COc1ccc(OC)c(C2C(C(=O)c3ccc(C)o3)=C(O)C(=O)N2CCN2CCOCC2)c1 (stereo not given),–,–,–,–,–,·,
O=C1CSC(=S)N1Cc1cccnc1,–,–,–,–,–,·,
Cc1ccc(SCC(=O)Nc2ccc(N3CCOCC3)cc2)cc1,–,–,–,–,–,·,
O=C(CNC(=O)c1ccc(S(=O)(=O)N2CCCC2)cc1)N/N=C/c1ccc(Cl)cc1,–,–,–,–,–,·,
COc1ccc(Cl)cc1NC(=O)c1noc2c1CCCC2,–,–,–,–,–,·,
COc1ccc(N2CCN(C(=O)c3ccc(Br)cc3)CC2)c([N+](=O)[O-])c1,–,–,–,–,48,56,LYPLA2 ABPP=–
COc1ccc(Cl)cc1NC(=O)c1noc(C)c1[N+](=O)[O-],–,–,–,–,28,36,
O=C(CN1CCNCC1)Nc1ccccc1Cl,–,–,–,–,–,·,
SMILES,LYPLA1 counter,PREPL inh,proCasp3 act,proCasp7 act,LYPLA2 inh,LYPLA2 conf,others
C/C=C/c1ccc(OCCCNC2CCCC2)c(OC)c1,–,–,–,–,–,·,
CCCCOc1ccc(CSc2nc(C)[nH]c2[N+](=O)[O-])cc1[N+](=O)[O-],–,–,–,–,49.8,54.3,LYPLA2 ABPP=–
CCCCCCCCCCCCN1[C@@H](CC(=O)O)c2cc(F)ccc2S1(=O)=O,–,–,–,–,58,58,LYPLA2 ABPP=–
COc1cc(C(=O)Nc2ccc(N3CCN(C(=O)c4ccc(C)cc4)CC3)cc2)cc(OC)c1OC,–,–,–,–,38,50,LYPLA2 ABPP=–
Cc1noc(C)c1C(=O)N1CCCC(N2CCN(c3cccc(C(F)(F)F)c3)CC2)C1 (stereo not given),–,–,–,–,30,–,
COc1cc(/C=N/Nc2nc(Nc3ccccc3)nc(-n3nc(C)cc3C)n2)cc(OC)c1OC,–,–,–,–,–,·,
c1ccc(-c2ccc(C(c3ccccc3)n3ccnc3)cc2)cc1 (stereo not given),–,–,–,–,27,–,
Cc1ccc(NC(=O)COC(=O)CCOc2ccccc2C)cc1,–,–,–,–,–,·,
CCOC(=O)c1[nH]nc(N)c1NC(=O)c1ccc(Cl)cc1Cl,–,–,–,–,–,·,
COc1ccc(NC(=O)N(C)C[C@H]2Oc3ccc(NC(=O)C4CC4)cc3CC(=O)N([C@@H](C)CO)C[C@@H]2C)cc1,·,–,–,–,·,·,
CCCCOc1ccc(CSc2nnc(C)n2N)cc1[N+](=O)[O-],–,–,–,–,–,·,
Cc1ccc(S(=O)(=O)CC(=O)c2ccccc2[N+](=O)[O-])cc1,–,–,–,–,–,·,
Cc1cccc(-n2c(CNC(=O)c3ccc(S(=O)(=O)N4CCCCC4)cc3)n[nH]c2=S)c1,–,–,–,–,79,–,
COc1ccccc1C(=O)COC(=O)c1cccc(-n2cnnn2)c1,–,–,–,–,–,·,
O=C(c1ccc(CSc2nc3ccncc3[nH]2)cc1)N1CCN(c2cccc(Cl)c2)CC1,–,–,–,–,33,31,
CC(=O)c1ccc(C(=O)NC2CC(C)(C)Cc3c2cnn3-c2ccccc2)cc1 (stereo not given),–,–,–,–,–,·,
COc1ccc(N2CCN(C(=O)c3cc4c(s3)CCCCC4)CC2)cc1,–,–,–,–,62,62,LYPLA2 ABPP=–
Nc1c(N=Nc2ccccc2F)c(=O)[nH]n1-c1ccccc1,–,–,–,–,–,·,
COc1cc(/C=C2/NC(=O)N(Cc3ccccc3F)C2=O)ccc1Oc1ccc([N+](=O)[O-])cn1,–,–,–,–,62.0,72.4,
O=C(c1cc2cc(Br)ccc2oc1=O)N1CCCC1,–,–,–,–,–,·,
O=C(COc1cc2oc(=O)cc(-c3ccccc3)c2cc1Cl)NCC1CCC(C(=O)O)CC1 (stereo not given),–,–,–,–,42,37,
CN(CC(=O)Nc1ccc(F)c(F)c1F)C(=O)CCc1nc2sc3c(c2c(=O)[nH]1)CCCC3,–,–,–,–,–,·,
COc1ccc(NC(=O)CN(C)S(=O)(=O)c2ccc3c(c2)CCCN3C(C)=O)cc1,–,–,–,–,–,·,
CCCOc1ccc(-c2c(=O)n(O)c3ccccc3[n+]2[O-])cc1,–,–,–,–,50,–,
